# Tests used:
# Liver [1] = assay: Metabolic stability in human liver microsomes assessed as compound remaining at 10 uM after 1 hr by LC-MS/MS analysis; type: ADME, microsome
# How it was run: (§1)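 Compound stability was measured in human or mouse liver microsomes as percent remaining after 1 h. Data came from two independent experiments, each run in triplicate.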
# Liver [2] = assay: Metabolic stability in mouse liver microsomes assessed as compound remaining at 10 uM after 1 hr by LC-MS/MS analysis; type: ADME, microsome; how it was run: as §1
# [3] = Half life in human liver microsomes at 10 uM by LC-MS/MS analysis; type: ADME, microsome
# Liver [4] = assay: (§2) Half life in mouse liver microsomes at 10 uM by LC-MS/MS analysis; type: ADME, microsome; conditions: microsomes, 10 µM
# [5] = Cytotoxicity in HEK293 cells after 48 hrs by Cell-titer Glo reagent based assay; conditions: human, read-out: LD50
# How it was run: (§3)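 Cells (HEK293, HepG2 or BEAS2B) exposed to compounds at a range of concentrations for 48 h; viability read by Cell-Titer Glo luminescence. Normalized to DMSO (negative) and 3-dibutylamino-1-(4-hexyl-phenyl)-propan-1-one at 150 μM final in DMSO (positive).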
# [6] = Cytotoxicity in human HepG2 cells after 48 hrs by Cell-titer Glo reagent based assay; conditions: read-out: LD50; how it was run: as §3
# [7] = Cytotoxicity in human BEAS2B cells after 48 hrs by Cell-titer Glo reagent based assay; set-up: species or system BEAS-2B; conditions: read-out: LD50; how it was run: as §3
# [8] = as §2; type: ADME, microsome; conditions: liver microsomes
# [9] = Solubility of the compound in PBS/1% DMSO at 10 uM; type: physicochemical; conditions: buffer
# How it was run: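 Solubility was judged at 10 μM in PBS containing 1% DMSO.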
# [10] = Solubility of the compound in 50% PBS/40% propylene glycol/10% DMSO at 10 uM; type: physicochemical; conditions: buffer
# Mus musculus [11] = assay: Neurotoxicity in Swiss Webster mouse assessed as induction of senorimotor impairment at 15 mg/kg administered 10 mins prior to testing and measured for 3 mins at 10 to 60 mins after drug administration by rotarod method; type: toxicity, organism-based; conditions: in vivo
# Mus musculus [12] = assay: Neurotoxicity in Swiss Webster mouse assessed as induction of senorimotor impairment at 40 mg/kg, ip administered 10 mins prior to testing and measured for 3 mins at 10 to 60 mins after drug administration by rotarod method; type: toxicity, organism-based; conditions: in vivo
# How it was run: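 Swiss Webster mice, pre-trained at 15 rpm until they held on for 3 min at three consecutive sessions, were given a single i.p. dose of 40 mg/kg in 10% DMSO/40% propylene glycol/50% PBS. Rotarod at 15 rpm for 3 min at 10, 30 and 60 min after dosing. Falls before 3 min scored as fail, with time of fall recorded. N = 10, mean ± SEM. Vehicle and diazepam 5 mg/kg i.p. controls. Mice rested 2–3 days between doses.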
Structure (SMILES),Stability (Liver [1]) [%],Stability (Liver [2]) [%],half-life at 10 µM [3] [h],t1/2 (Liver [4]) [h],CC50 at 48 h [5] [µM],CC50 at 48 h [6] [µM],CC50 at 48 h [7] [µM],half-life at 10 µM [8] [h],solubility [9],solubility [10],Activity (Mus musculus [11]),Activity (Mus musculus [12])
COc1ccc2c(c1)C(=O)N1CCC[C@H]1c1c(C(=O)NC3CC3)ncn1-2,79.9,91.3,13.1,0.222,> 200,> 400,> 400,–,–,–,–,–
[2H]C([2H])([2H])Oc1ccc2c(c1)C(=O)N1CCC[C@H]1c1c(C(=O)OCC)ncn1-2,92.8,85.5,14,–,> 400,> 400,> 400,5.85,–,–,–,–
CCNC(=O)c1ncn2c1[C@@H]1CCCN1C(=O)c1cc(OC)ccc1-2,90.7,50.1,12.2,4.72,> 400,> 400,> 400,–,–,–,–,–
[2H]C([2H])([2H])Oc1ccc2c(c1)C(=O)N1CCC[C@H]1c1c(C(=O)OC(C)(C)C)ncn1-2,91.9,17.6,16.9,–,> 100,> 400,> 200,0.428,–,–,–,–
COc1ccc2c(c1)C(=O)N1CCC[C@H]1c1c(C(=O)OC(C(F)(F)F)C(F)(F)F)ncn1-2,–,–,–,–,> 200,> 400,> 400,–,Insoluble,Insoluble,–,–
[2H]C([2H])([2H])Oc1ccc2c(c1)C(=O)N1CCC[C@H]1c1c(C(=O)SC(C)(C)C)ncn1-2,–,–,–,–,16.8,> 100,> 100,–,Insoluble,–,–,–
[2H]C([2H])([2H])Oc1ccc2c(c1)C(=O)N1CCC[C@H]1c1c(C(=O)NC3CC3)ncn1-2,88.1,94.1,30,0.295,> 200,> 400,> 400,–,–,–,–,–
COc1ccc2c(c1)C(=O)N1CCC[C@H]1c1c(C(=O)OC(C)(C)C)ncn1-2,92.1,16.2,11.9,–,> 100,> 400,> 200,0.402,–,–,Toxic,–
CC(C)(C)OC(=O)c1ncn2c1[C@@H]1CCCN1C(=O)c1cc(O)ccc1-2,90.6,46.6,9.65,–,> 400,> 400,> 400,0.96,–,–,–,–
[2H]C([2H])([2H])Oc1ccc2c(c1)C(=O)N1CCC[C@H]1c1c(C(=O)OC(C(F)(F)F)C(F)(F)F)ncn1-2,77.1,62.5,3.4,–,> 200,> 400,> 400,1.82,–,Insoluble,–,–
CCOC(=O)c1ncn2c1[C@@H]1CCCN1C(=O)c1cc(OC)ccc1-2,99.1,85.4,–,–,> 400,> 400,> 400,5.3,–,–,–,–
COc1ccc2c(c1)C(=O)N1CCC[C@H]1c1c(C(=O)NC(C)(C)C)ncn1-2,92.8,4.2,3.23,10.4,> 200,> 400,> 400,–,–,–,–,–
COc1ccc2c(c1)C(=O)N1CCC[C@H]1c1c(C(=O)OCC(C)C)ncn1-2,77.8,13.4,2.82,–,> 100,> 200,> 200,0.325,–,Insoluble,–,–
[2H]C([2H])([2H])Oc1ccc2c(c1)C(=O)N1CCC[C@H]1c1c(C(=O)OCC(C)C)ncn1-2,78.7,22.4,3.35,–,> 100,> 200,> 200,0.448,–,–,–,Toxic

# — ChEMBL document CHEMBL3992505, “Optimization of substituted imidazobenzodiazepines as novel asthma treatments” (Eur J Med Chem, 2017)
